Experimental data from ChEMBL document CHEMBL1133543, “Effect of ring fluorination on the pharmacology of hallucinogenic tryptamines” (J Med Chem, 2000).

Legend:
[1] = target: T1, 5-hydroxytryptamine receptor 1A (Homo sapiens, UniProt P08908); assay: Evaluated for the binding constant at [3H]8-OH-DPAT-labeled human 5-hydroxytryptamine 1A receptor
T1 sequence (P08908 whole entry): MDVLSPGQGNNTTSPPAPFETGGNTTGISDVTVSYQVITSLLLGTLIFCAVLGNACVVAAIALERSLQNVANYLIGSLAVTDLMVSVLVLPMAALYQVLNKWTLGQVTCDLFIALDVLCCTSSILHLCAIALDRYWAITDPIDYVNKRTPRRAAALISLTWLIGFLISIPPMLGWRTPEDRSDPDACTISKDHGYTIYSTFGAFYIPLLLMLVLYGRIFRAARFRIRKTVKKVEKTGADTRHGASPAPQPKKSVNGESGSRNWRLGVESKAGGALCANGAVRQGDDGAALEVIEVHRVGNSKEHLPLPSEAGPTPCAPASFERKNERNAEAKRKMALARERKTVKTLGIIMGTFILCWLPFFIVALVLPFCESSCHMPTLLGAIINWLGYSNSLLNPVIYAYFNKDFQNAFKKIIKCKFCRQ

[2] = target: T2, 5-hydroxytryptamine receptor 2A (Rattus norvegicus, UniProt P14842); assay: Evaluated for the effective concentration at [125I]-DOI-labeled rat 5-hydroxytryptamine 2A receptor
T2 sequence (P14842 whole entry): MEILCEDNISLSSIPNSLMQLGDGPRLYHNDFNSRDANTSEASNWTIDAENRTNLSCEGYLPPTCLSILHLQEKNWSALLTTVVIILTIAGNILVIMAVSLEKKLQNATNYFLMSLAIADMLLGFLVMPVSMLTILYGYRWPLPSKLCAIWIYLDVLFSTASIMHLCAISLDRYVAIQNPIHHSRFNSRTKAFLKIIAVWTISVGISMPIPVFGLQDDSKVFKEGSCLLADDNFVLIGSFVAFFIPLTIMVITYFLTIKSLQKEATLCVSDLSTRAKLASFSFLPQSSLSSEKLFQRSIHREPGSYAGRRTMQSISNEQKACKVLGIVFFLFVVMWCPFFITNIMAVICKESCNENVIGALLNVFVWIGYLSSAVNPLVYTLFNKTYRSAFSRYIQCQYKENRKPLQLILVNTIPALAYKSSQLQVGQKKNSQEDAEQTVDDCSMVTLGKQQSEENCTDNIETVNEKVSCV

[3] = target: 5-hydroxytryptamine receptor 2A (Rattus norvegicus) (UniProt P14842); assay: Intrinsic activity was determined at 5-hydroxytryptamine 2A receptor which is percentage response given compared with the response produced by 10 uM serotonin.
5-hydroxytryptamine receptor 2A (Rattus norvegicus), sequence (P14842 whole entry): as above
Procedure, shortened: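 Cells were pretreated 15 min with 10 µM pargyline and 10 mM LiCl, then exposed to agonist for 30 min at 37 °C. Inositol phosphates were separated on Dowex-1 and counted. EC50 was taken for PI turnover. Intrinsic activity is the response relative to 10 µM serotonin. Repeated 3-4 times.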

[4] = target: T2, 5-hydroxytryptamine receptor 2A; assay: Evaluated for the binding constant at [125I]-DOI-labeled rat 5-hydroxytryptamine 2A receptor
Procedure, shortened: (§1)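 Competition binding with membranes from harvested cells. Rat 5-HT2A or 5-HT2C receptors were expressed in NIH3T3 cells and labelled with 0.20 nM [125I]DOI. […] Buffer was 50 mM Tris, 0.5 mM EDTA, 10 mM MgCl2, pH 7.4. Incubation ran 60 min at 25 °C, then filtration and counting. Ten concentrations were run in duplicate, n = 3-5. Ki was obtained by Cheng–Prusoff.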

[5] = target: T3, 5-hydroxytryptamine receptor 2C (Rattus norvegicus, UniProt P08909); assay: Evaluated for the binding constant at [125I]-DOI-labeled rat 5-hydroxytryptamine 2C receptor; procedure, shortened: as §1
T3 sequence (P08909 whole entry): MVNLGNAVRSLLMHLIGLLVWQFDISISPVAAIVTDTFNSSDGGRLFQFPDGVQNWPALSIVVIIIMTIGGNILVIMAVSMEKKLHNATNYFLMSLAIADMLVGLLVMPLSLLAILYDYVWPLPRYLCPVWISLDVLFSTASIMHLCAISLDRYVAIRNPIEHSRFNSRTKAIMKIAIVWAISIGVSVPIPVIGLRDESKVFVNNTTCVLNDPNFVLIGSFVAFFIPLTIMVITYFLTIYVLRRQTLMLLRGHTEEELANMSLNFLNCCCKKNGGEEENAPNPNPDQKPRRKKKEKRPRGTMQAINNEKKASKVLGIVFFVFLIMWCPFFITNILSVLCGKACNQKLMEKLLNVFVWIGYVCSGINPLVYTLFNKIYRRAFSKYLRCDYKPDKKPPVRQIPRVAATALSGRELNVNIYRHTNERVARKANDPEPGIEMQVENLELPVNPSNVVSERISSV

[6] = tested on: Rattus norvegicus; assay: Maximum percentage of DOI-trained rats responding on the training drug lever at 4 umol/kg; format: functional
Procedure, shortened: (§2)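 Rats trained (FR50, 15-min sessions) to discriminate ip training drug from saline: LSD 0.08 mg/kg (186 nmol/kg), DOI 0.4 mg/kg (1.12 µmol/kg) or LY293284 0.025 mg/kg (75 nmol/kg), in 0.9% saline. Test drugs given ip 30 min (or 15 min) before extinction sessions. At least three doses, at least eight rats per dose. Scored quantally as %SDL. ED50 and 95% CI by Litchfield–Wilcoxon.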

[7] = organism: Rattus norvegicus; assay: Evaluated in the two-lever drug discrimination assay in LSD trained rats to assess hallucinogenic-like activity (95% confidence intervals); format: functional; procedure, shortened: as §2
[8] = target: T4, 5-hydroxytryptamine receptor 1A (Rattus norvegicus) (UniProt P19327); assay: Evaluated for the 5-hydroxytryptamine 1A receptor agonist activity in LY-293284 trained rats; format: functional; procedure, shortened: as §2
T4 sequence (whole entry): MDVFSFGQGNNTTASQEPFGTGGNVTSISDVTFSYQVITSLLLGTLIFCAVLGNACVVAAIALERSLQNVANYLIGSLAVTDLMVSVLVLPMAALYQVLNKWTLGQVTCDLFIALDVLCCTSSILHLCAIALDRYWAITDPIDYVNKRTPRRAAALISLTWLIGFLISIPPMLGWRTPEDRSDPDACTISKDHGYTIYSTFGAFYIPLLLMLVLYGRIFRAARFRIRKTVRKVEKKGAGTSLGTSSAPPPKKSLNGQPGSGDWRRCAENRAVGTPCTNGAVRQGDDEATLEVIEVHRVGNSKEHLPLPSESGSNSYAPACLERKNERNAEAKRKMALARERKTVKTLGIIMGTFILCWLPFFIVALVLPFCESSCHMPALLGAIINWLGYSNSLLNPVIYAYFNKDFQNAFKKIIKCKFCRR

[9] = target: T1, 5-hydroxytryptamine receptor 1A; assay: EC50 for inhibition of 50 uM forskolin-stimulated cAMP accumulation against 5-hydroxytryptamine 1A receptor; format: functional
[10] = organism: Rattus norvegicus; assay: Evaluated in the two-lever drug discrimination assay in DOI trained rats to assess hallucinogenic-like activity (95% confidence intervals); format: functional; procedure, shortened: as §2
[11] = tested on: Rattus norvegicus; assay: Maximum percentage of LSD-trained rats responding on the training drug lever at 8 umol/kg; format: functional; procedure, shortened: as §2
[12] = tested on: Rattus norvegicus; assay: Maximum percentage of DOI-trained rats responding on the training drug lever at 8 umol/kg; format: functional; procedure, shortened: as §2
[13] = target: T1, 5-hydroxytryptamine receptor 1A; assay: Evaluated for the binding constant at [3H]8-OH-DPAT-labeled human 5-hydroxytryptamine 1A receptor receptor
[14] = tested on: Rattus norvegicus; assay: Maximum percentage of DOI-trained rats responding on the training drug lever at 1 umol/kg; format: functional; procedure, shortened: as §2
[15] = tested on: Rattus norvegicus; assay: Maximum percentage of LSD-trained rats responding on the training drug lever at 2 umol/kg; format: functional; procedure, shortened: as §2

Row | SMILES | Ki [1] | EC50 [2] | Intrinsic activity [3] | Ki [4] | Ki [5] | ED50 [7] | EC50 [9] | other results
1 | COc1cc2c(CCN(C)C)c[nH]c2cc1F | 84.5 nM | 7900 nM | 110% | 33 nM | 19 nM | 4.72 µmol/kg |  | ED50 [6]: 50 µmol/kg
2 | CCCN(CCC)C1CCc2cccc(O)c2C1 (centres undefined) |  |  |  |  |  |  |  | ED50 [8]: 0.099 µmol/kg
3 | CCN(CC)CCc1c[nH]c2ccc(OC)cc12 | 1.7 nM | 2390 nM | 99% | 42 nM | 16 nM | 1.49 µmol/kg | 22 nM | 
4 | CN(C)CCc1c[nH]c2cc(F)cc(O)c12 | 114 nM | 2600 nM | 85% |  | 7.4 nM |  |  | 
5 | CCN(CC)C(=O)[C@@H]1C=C2c3cccc4[nH]cc(c34)C[C@H]2N(C)C1 [LYSERGIDE] |  |  |  |  |  | 0.037 µmol/kg |  | ED50 [10]: 0.014 µmol/kg
6 | CCN(CC)CCc1c[nH]c2cc(F)ccc12 | 256 nM | 33900 nM | 63% | 145 nM | 210 nM |  | 3700 nM | ED50 [11]: 40 µmol/kg; ED50 [12]: 33 µmol/kg
7 | CN(C)CCc1c[nH]c2c(F)ccc(O)c12 |  | 4920 nM | 76% | 13 nM | 5.4 nM |  |  | Ki [13]: 120 nM; ED50 [11]: 63 µmol/kg
8 | CCN(CC)CCc1c[nH]c2ccccc12 | 47 nM | 5370 nM | 82% | 133 nM | 104 nM | 2.53 µmol/kg | 680 nM | 
9 | COc1ccc2[nH]cc(CCN(C)C)c2c1F |  | 18100 nM | 88% | 122 nM | 55 nM |  | 0.93 nM | ED50 [8]: 0.17 µmol/kg; ED50 [14]: 66 µmol/kg; ED50 [15]: 22 µmol/kg
10 | CCCN(CCC)C1Cc2c[nH]c3ccc(C(C)=O)c(c23)C1 (centres undefined) [LY-293284] |  |  |  |  |  |  | 0.13 nM | ED50 [8]: 0.031 µmol/kg
11 | COc1cc(CC(C)N)c(OC)cc1I (centres undefined) |  |  |  |  |  | 0.27 µmol/kg |  | ED50 [10]: 0.3 µmol/kg
